Data: ChEMBL document CHEMBL1125363, “Novel piperidine sigma receptor ligands as potential antipsychotic drugs” (J Med Chem, 1992)

How the values were obtained:
Mus musculus [1] = species on record: Mus musculus; assay: Oral potency tested by using anti-mescaline test; format: functional
Method in brief: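 Mice; mescaline was given to evoke hallucinogen-type behaviour, and the test compound was dosed orally to antagonise it. Potency is the ED50 in mg/kg po. Some ED50s are the average of three measurements.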

[2] = biological target: Sigma non-opioid intracellular receptor 1 (Mus musculus, UniProt O55242); assay: In vitro binding affinity for the mouse sigma opioid receptor
Rattus norvegicus [3] = species on record: Rattus norvegicus; assay: Oral potency tested using 5HTP induced head twitch test; format: functional
D(2) dopamine receptor [4] = biological target: T1, D(2) dopamine receptor (Mus musculus, UniProt P61168); assay: In vitro binding affinity towards dopamine receptor D2
[5] = (§1) Oral potency by using Anti aggression test; format: functional
Method in brief: (§2)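 Mice were held in prolonged isolation, then exposed to intruders. The aggressive response was scored after oral dosing of the test compound. Potency is the ED50 in mg/kg po.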

[6] = biological target: T2, Serotonin 2 (5-HT2) receptor (Mus musculus, UniProt Q02152+P34968+P35363); assay: In vitro binding affinity for serotonin 5-hydroxytryptamine (5-HT) 2 receptors; format: protein assay
Mus musculus [7] = species on record: Mus musculus; assay: Oral potency tested using apomorphine induced climbing test; format: functional
D(2) dopamine receptor [8] = biological target: T1, D(2) dopamine receptor; assay: The compound was tested in vitro for its binding affinity towards Dopamine receptor D2
[9] = biological target: T2, Serotonin 2 (5-HT2) receptor; assay: The compound was tested in vitro for its binding affinity towards 5-hydroxytryptamine 2 receptor; format: protein assay
Mus musculus [10] = species on record: Mus musculus; assay: as §1; format: functional; method in brief: as §2
Rattus norvegicus [11] = species on record: Rattus norvegicus; assay: The compound was tested for blocking the rotation induced by (+)-SKF 10047 in brain-lesioned rats.; format: functional
Method in brief: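 Rats with brain lesions were challenged with (+)-SKF 10047 to induce rotation. The test compound was given orally to block rotation. Reported as the ED50 in mg/kg po.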

D(1A) dopamine receptor = D(1A) dopamine receptor (Mus musculus, UniProt Q61616); assay: The compound was tested in vitro for its binding affinity towards dopamine receptor D1
Mus musculus [12] = species on record: Mus musculus; assay: Oral potency by using Anti aggression test

T1 sequence (P61168 whole entry): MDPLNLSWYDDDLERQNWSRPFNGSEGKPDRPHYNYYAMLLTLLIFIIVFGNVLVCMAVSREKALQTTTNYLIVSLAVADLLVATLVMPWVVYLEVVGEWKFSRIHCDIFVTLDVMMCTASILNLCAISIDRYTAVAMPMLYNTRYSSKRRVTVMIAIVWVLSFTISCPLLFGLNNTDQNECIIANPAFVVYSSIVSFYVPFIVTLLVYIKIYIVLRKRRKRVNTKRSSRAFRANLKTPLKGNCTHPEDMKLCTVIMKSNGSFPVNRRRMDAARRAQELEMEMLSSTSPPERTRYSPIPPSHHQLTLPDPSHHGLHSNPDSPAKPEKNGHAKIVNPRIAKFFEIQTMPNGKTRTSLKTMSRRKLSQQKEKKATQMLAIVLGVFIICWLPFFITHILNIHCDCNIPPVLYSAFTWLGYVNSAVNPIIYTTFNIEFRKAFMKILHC
Sigma non-opioid intracellular receptor 1, sequence (O55242 whole entry): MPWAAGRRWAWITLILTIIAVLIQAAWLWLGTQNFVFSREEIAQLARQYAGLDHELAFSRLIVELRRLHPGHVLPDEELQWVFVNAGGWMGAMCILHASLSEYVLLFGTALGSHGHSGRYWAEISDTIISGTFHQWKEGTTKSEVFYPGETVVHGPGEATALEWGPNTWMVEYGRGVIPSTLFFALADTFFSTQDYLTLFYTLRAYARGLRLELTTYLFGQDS
D(1A) dopamine receptor, sequence (Q61616 whole entry): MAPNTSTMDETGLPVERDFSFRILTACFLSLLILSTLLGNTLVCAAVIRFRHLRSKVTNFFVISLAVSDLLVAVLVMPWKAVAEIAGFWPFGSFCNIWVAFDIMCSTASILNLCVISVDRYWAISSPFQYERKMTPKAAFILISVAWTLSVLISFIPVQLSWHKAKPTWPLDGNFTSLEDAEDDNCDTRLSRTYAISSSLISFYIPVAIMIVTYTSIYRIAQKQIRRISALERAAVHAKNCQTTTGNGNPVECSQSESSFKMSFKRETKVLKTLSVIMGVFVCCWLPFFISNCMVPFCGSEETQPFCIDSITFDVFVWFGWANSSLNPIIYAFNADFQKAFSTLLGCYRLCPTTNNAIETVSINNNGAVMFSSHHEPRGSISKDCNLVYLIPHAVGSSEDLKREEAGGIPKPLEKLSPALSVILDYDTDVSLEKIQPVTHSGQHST

| Ki [2] [µM] | IC50 (D(2) dopamine receptor [4]) [µM] | Ki [6] [µM] | IC50 (D(2) dopamine receptor [8]) [µM] | Ki [9] [µM] | Ki (D(1A) dopamine receptor) [µM] | SMILES | ED50 (Mus musculus [1]) [mg/kg] | ED50 (Rattus norvegicus [3]) [mg/kg] | ED50 [5] [mg/kg] | ED50 (Mus musculus [7]) [mg/kg] | ED50 (Mus musculus [10]) [mg/kg] | ED50 (Rattus norvegicus [11]) [mg/kg] | ED50 (Mus musculus [12]) [mg/kg] |
| --- | --- | --- | --- | --- | --- | --- | --- | --- | --- | --- | --- | --- | --- |
| 0.013 | > 10 | 0.215 |  |  |  | O.O=[N+]([O-])c1ccc(OCC2CCN(CC3CC3)CC2)cc1 | 0.85 | > 10 | 1.4 | > 30 |  |  |  |
| 0.014 | 3.15 | > 1 |  |  |  | CC(C)(C)c1ccc(OCC2CCN(CC3CC3)CC2)cc1 | < 30 |  |  | > 30 | > 30 |  |  |
| 0.011 | > 10 | > 10 |  |  | > 10 | N#Cc1ccc(C(=O)CC2CCN(CC3CC3)CC2)cc1.O=C(O)/C=C/C(=O)O | 0.8 | 22.3 | 0.44 | > 90 |  | 5.3 |  |
| 0.002 | 0.381 | 0.009 |  |  |  | Fc1ccc(OCC2CCN(CC3CC3)CC2)cc1 | 2.9 | 10 | 12 | > 30 |  |  |  |
| 0.004 | > 10 | 0.04 |  |  |  | Cl.Clc1ccc(OCC2CCN(CC3CC3)CC2)cc1 | 4.4 | 27 | 26 | > 30 |  |  |  |
| 0.01 |  | 0.015 |  |  |  | Br.O=C(CC1CCN(CC2CC2)CC1)c1ccc(F)cc1 | 0.35 | 1.8 |  | 15 |  | 2.4 | 1.9 |
| 0.045 | > 10 | 0.278 |  |  |  | Cl.O.O=C(CC1CCN(CC2CC2)CC1)c1ccc(C(F)(F)F)cc1 | 6.6 |  |  | > 30 |  |  | > 30 |
| 0.051 | 1.72 | 0.547 |  |  |  | Br.O=C(CC1CCN(CC2CC2)CC1)c1ccc(-c2ccccc2)cc1 | 4.7 | 10 |  | > 30 |  |  | 8.4 |
| 0.008 | 2 | 0.495 |  |  |  | Br.O=C(CC1CCN(CC2CC2)CC1)c1ccc(Cl)cc1 | 0.46 | 30 |  | > 30 |  |  | 14 |

More lines, now with the values behind:

| SMILES | Ki [2] [µM] | IC50 (D(2) dopamine receptor [4]) [µM] | Ki [6] [µM] | IC50 (D(2) dopamine receptor [8]) [µM] | Ki [9] [µM] | Ki (D(1A) dopamine receptor) [µM] | ED50 (Mus musculus [1]) [mg/kg] | ED50 (Rattus norvegicus [3]) [mg/kg] | ED50 [5] [mg/kg] | ED50 (Mus musculus [7]) [mg/kg] | ED50 (Mus musculus [10]) [mg/kg] | ED50 (Rattus norvegicus [11]) [mg/kg] | ED50 (Mus musculus [12]) [mg/kg] |
| --- | --- | --- | --- | --- | --- | --- | --- | --- | --- | --- | --- | --- | --- |
| O=C(CC1CCN(Cc2ccc(F)cc2)CC1)c1ccc(F)cc1 | 0.003 | 0.608 | 0.026 |  |  |  | 4.5 | < 10 | 4.5 | < 10 |  |  |  |
| Fc1ccc(SCC2CCN(CCC3CC3)CC2)cc1 | 0.005 |  |  | 1.7 | 0.053 |  | > 10 |  |  |  |  |  |  |
| O.c1ccc(-c2ccc(OCC3CCN(CC4CC4)CC3)cc2)cc1 | 0.012 | > 10 | > 10 |  |  |  | 7.5 | > 30 | 30 | > 30 |  |  |  |
| O.O=C(CC1CCN(Cc2ccccc2)CC1)c1ccc(F)cc1.O=C(O)/C=C\C(=O)O | 0.001 | 1.55 | 0.02 |  |  |  | 4.8 | 2.8 |  | 18 | 8.6 |  |  |
| Cl.OC(CC1CCN(Cc2ccccc2)CC1)c1ccc(F)cc1 (configuration not stated) | 0.008 | 5.66 | 0.323 |  |  |  | 5 | 6.8 | 32 | > 30 |  |  |  |
| OC(CCCN1CCN(c2ncc(F)cn2)CC1)c1ccc(F)cc1 (configuration not stated) [BMY-14802] | 0.174 | 2.43 | 0.41 |  |  |  | 6 | 2.3 |  | > 90 |  |  | 45 |
| C[C@@H]1CN(CCCn2c3ccccc3c3ccccc32)C[C@H](C)N1 [RIMCAZOLE] | 0.82 |  | 2.842 |  |  |  | 22 |  |  | > 90 |  |  | 48 |
